# Bioassay records: PubChem, several laboratories
# PPC-1+TRAIL kill = compounds killing PPC-1 cancer cells with TRAIL present (potentiator screen, no TRAIL-free arm); PPC-1 cells + TRAIL, ATPLite viability luminescence; hit rate 0.41% among 220,000; cell killing (% activity), % at 4 µM or 5 µM;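 active means cell killing above 50% in the first pass at 4 µM, then a duplicate retest at 5 µM averaging 50% or more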;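 further: plate controls were cells with TRAIL plus DMSO for no effect and medium-only wells lacking cells for full effect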
# FLuc stim CS = firefly luciferase counter-screen for stimulation assays. ATPlite luciferase biochemical, luminescence, 10 min; 0 = ATP-free wells, 1 = DMSO control. activation factor at 10 µM. 200,000 tested, under 10 active;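 active means luciferase activation factor, scaled between plate controls, of at least 2 with compound at 10 µM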
# Target sequence (P08659 whole entry, looked up): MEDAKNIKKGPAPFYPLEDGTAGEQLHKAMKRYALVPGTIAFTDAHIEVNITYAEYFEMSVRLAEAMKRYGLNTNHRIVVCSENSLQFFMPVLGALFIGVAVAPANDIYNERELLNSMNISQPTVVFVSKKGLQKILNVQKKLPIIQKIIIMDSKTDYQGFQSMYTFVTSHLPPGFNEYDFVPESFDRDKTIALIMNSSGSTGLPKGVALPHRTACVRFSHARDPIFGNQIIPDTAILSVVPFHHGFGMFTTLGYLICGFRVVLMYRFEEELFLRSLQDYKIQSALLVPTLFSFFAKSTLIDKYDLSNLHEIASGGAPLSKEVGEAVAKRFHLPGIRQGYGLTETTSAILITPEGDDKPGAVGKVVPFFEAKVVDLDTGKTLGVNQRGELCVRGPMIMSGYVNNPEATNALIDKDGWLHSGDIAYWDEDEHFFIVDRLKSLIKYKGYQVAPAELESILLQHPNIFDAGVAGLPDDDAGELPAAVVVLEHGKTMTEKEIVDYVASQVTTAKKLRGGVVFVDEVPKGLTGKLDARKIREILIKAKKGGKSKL
#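 Assay system: Luciferase/luciferin reagent mix; Medium: PBS as buffer for the ATP substrate; Dosing: test compounds dosed from 2 mM stocks in 100% DMSO; Times: 10 min, room temperature; Signal: luminescence from luciferase reaction; Read-out: luciferase activation; Controls: No-ATP low control, compound-free enzyme-plus-ATP high control.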
# HSP90 refold inh = inhibitors of HSP90 luciferase refolding in rabbit reticulocyte lysate. luciferase refolding luminescence, 3 h. inhibition, % at 5.6 µM. hit rate 0.91% among 290,000. AID 1789;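 active means inhibition above the screen-wide mean plus 3 SD, computed separately per campaign, cut at about 16% in these data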;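 further: 0% = DMSO wells and 100% = 60 µM geldanamycin wells; inhibitors lower the luminescence because luciferase stays unfolded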
# TRAIL sens C8 = sensitizes caspase-8 expressing cells to TRAIL. NB7+C8 cells + TRAIL, ATPlite viability luminescence. inhibition (viability loss, TRAIL sensitization), % at 10 µM. hit rate 1% among 360,000. AID 624354;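 active means compounds causing at least 50% loss of cell viability in the single-dose screen, relative to plate controls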
# STAT3 blocker = STAT3 signaling inhibition. U3A cells, IL-6 STAT3-luciferase reporter, luminescence; host cell line lacks STAT1. inhibition, % at 5.5 µM. hit rate 0.89% among 190,000. AID 862;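 active means inhibition above the mean inhibition across all screened compounds plus 3 SD, cut at about 44% in these data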;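 further: 0% = DMSO only wells and 100% = 100 µM nifuroxazide control wells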
# FLuc inhib CS = counter-screen for luciferase assay inhibitors: firefly luciferase inhibition; P08659; ATPLite firefly luciferase biochemical luminescence, 10 min; inhibition, % at 10 µM; hit rate 1.5% among 200,000; AID 1006;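 active means inhibition above about 50% when tested at 10 µM, limit read from the data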
# HSP90 confirm = HSP90 inhibition, confirmation assay; shares compounds with HSP90 refold inh; rabbit reticulocyte lysate, luciferase refolding luminescence, 3 h; inhibition, % at 5.9 µM; hit rate 64% among 2,300; AID 1846; in the data active means inhibition above about 18%;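 further: 0% = vehicle wells and 100% = reference inhibitor wells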
# luciferase ctr = counter-screen for HSP90 inhibitors: inhibitors of firefly luciferase; inhibition, % at 5.9 µM; hit rate 48% among 2,300; shares compounds with HSP90 refold inh; purified native firefly luciferase, luminescence;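 active means inhibition above the mean inhibition of all tested sample wells plus 3 SD, cut at about 10% in these data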;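 further: 0% = DMSO with luciferase and 100% = wells lacking luciferase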
# Numbers without * were called inactive; . = not tested or not shown. Compounds with a hit are over-represented: about 2.2% of the library has one in this group of screens.
SMILES,PPC-1+TRAIL kill,FLuc stim CS,HSP90 refold inh,TRAIL sens C8,STAT3 blocker,FLuc inhib CS,HSP90 confirm,luciferase ctr
CC(C)(C)c1ccc(C(=O)Nc2ccc(Cl)cc2)cc1,22,0.7,-5,20,2,26,.,.
Cc1nc(N)sc1-c1csc(Nc2ccc(S(N)(=O)=O)cc2)n1,.,.,60*,0,.,.,-6,-9
Cc1cccnc1NC(=O)CN1C(=O)COc2ccc(Cl)cc21,.,.,18*,1,.,.,3,-3
Cc1ccc(Cl)cc1Nc1nc(-c2sc(NC(=O)c3ccccc3)nc2C)cs1,24,1,57*,.,16,-2,46*,-19
O=C(c1ccc(Br)o1)N1CCCc2ccccc21,11,1,0,4,14,-3,.,.
CC(=N\NC(=O)c1ccccc1)/C(=N/O)C(=O)Nc1ccccc1,.,.,73*,4,.,.,-1,-5
Cc1cc(/C=C2\SC(=O)N(C)C2=O)c(C)n1-c1ccc(O)cc1,.,.,48*,27,.,.,64*,63*
CCOc1ccc(/C(O)=C2/C(=O)C(=O)N(c3ccccn3)C2c2ccc(F)cc2)c(C)c1 (stereo unspecified),.,.,1,2,.,.,.,.
CC(=O)c1ccc(OCC(=O)OCC(=O)Nc2sccc2C(N)=O)cc1,.,.,.,-19,.,.,.,.
Cc1cc(C(=O)Nc2ccc3nc(C)sc3c2)c2ccccc2n1,13,.,5,0,.,.,.,.
CC1CCC(C(C)C)C(OC(=O)Cn2c(-c3ccc(Br)cc3)[n+](C)c3ccccc32)C1 (stereo unspecified),50,1,5,35,12,-4,.,.
CC(C)(C)c1ccc(S(=O)(=O)/N=C2\C=C(NS(=O)(=O)c3ccccc3)C(=O)c3ccccc32)cc1,.,.,-1,14,.,.,.,.
COCCN(C(=O)c1ccc(N2CCCC2=O)cc1)c1c(N)n(Cc2ccccc2)c(=O)[nH]c1=O,.,.,.,-10,.,.,.,.
Cn1cccc1/C=N/N1CCN(c2ccccc2)CC1,11,1,21*,0,21,-1,6,-9
C=CCOc1c(CNc2cccc(C(=O)O)c2)cccc1OCC,14,1,-4,-24,10,0,.,.
COc1cc(/C=N/O)ccc1OCc1ccc(C(=O)O)cc1,45,0.1,76*,71*,111*,88*,85*,80*
Cc1ccc(C#N)c(SCc2nnc(-c3ccc(Cl)cc3)o2)n1,64*,0.4,24*,82*,34,60*,75*,75*
O=C(COc1ccc(S(=O)(=O)N2CCOCC2)cc1)NCc1ccccn1,.,.,-3,-5,.,.,.,.
CC1Sc2ccc(C(=O)NCc3cccc(C(F)(F)F)c3)cc2NC1=O (stereo unspecified),.,.,.,3,.,.,.,.
CC(C(=O)Nc1ccccc1-c1ccccc1)N(C)Cc1nc2ccccc2c(=O)[nH]1 (stereo unspecified),-4,1.1,3,-29,0,-8,.,.
O=C(O)c1ccc(-c2ccccc2Cl)o1,.,.,28*,-10,2,.,30*,-20
O=C(N/N=C/c1ccc(N2CCOCC2)cc1)c1ccccn1,21,.,26*,37,.,.,14,1
CCC(=O)N1CCc2cc(S(=O)(=O)N(CC)c3cccc(C)c3)ccc21,5,1,62*,22,3,-4,-4,-6
O=C1CCC(=O)N1c1ccc(-c2nc3ccccc3s2)cc1,31,0.1,46*,78*,86*,88*,74*,66*
CC(C)Cn1c(CN2CCN(c3ccccc3F)CC2)nc2c1c(=O)[nH]c(=O)n2C,.,1,-2,-9,5,-3,.,.
SMILES,PPC-1+TRAIL kill,FLuc stim CS,HSP90 refold inh,TRAIL sens C8,STAT3 blocker,FLuc inhib CS,HSP90 confirm,luciferase ctr
CC(C)C(=O)Nc1ccc2nn(-c3ccc(F)cc3)nc2c1,.,.,25*,27,.,.,28*,20*
CCc1ccc(C(=O)/C=C/c2cnn(C)c2C)s1,29,0.1,35*,25,2,86*,26*,52*
COc1cc(C(=O)NC(CCSC)C(=O)OCC(=O)C(C)(C)C)cc(OC)c1OC (stereo unspecified),22,1,2,-4,2,0,.,.
CCOC(=O)N1CCN(C(=O)CSc2ccc(-c3ccc(OC)c(OC)c3)nn2)CC1,14,0.7,0,9,-5,28,.,.
Cc1cc(C(=O)CSc2nnc3ccccn23)c(C)n1-c1ccccc1,33,0.3,62*,53*,96*,75*,86*,79*
Nc1ncnc2c1ncn2[C@@H]1O[C@H](CNC(=O)[C@@H]2C[C@H](F)CN2)[C@@H](O)[C@H]1O,.,.,.,-1,.,.,.,.
Cn1c(=O)n(-c2ccc(Cl)cc2)c(=O)c2c3c(sc21)COC(C)(C)C3,-4,1.1,41*,5,10,-7,-3,-5
COC(=O)C1=CN(c2ccc(Oc3ccccc3)cc2)C(N)=C(C#N)C1c1ccccc1 (stereo unspecified),.,.,.,-6,.,.,.,.
Cn1c(N)c(C(=O)CSc2nnc(C3CC3)n2-c2ccccc2)c(=O)n(C)c1=O,.,.,.,7,.,.,.,.
CN(CC(=O)NCc1ccncc1)S(=O)(=O)c1cc(Cl)ccc1Cl,.,.,53*,-36,.,.,-1,-7
C#CCOCCOCCOCCNc1nc(N2CCN(C(=O)[C@H](CCCCN)n3cc([C@@H](N)C(C)CC)nn3)CC2)nc(N2CCN(C(=O)[C@H](Cc3cc4ccccc4[nH]3)n3cc([C@@H](N)CC(C)C)nn3)CC2)n1 (stereo partly specified),2,1,21*,-11,.,0,2,-8
CCc1nc2ccc(C(=O)Nc3ccc(OC)c(OC)c3)cn2c1N(C)Cc1nccs1,.,.,.,3,.,.,.,.
O=S(=O)(NCc1ccncc1)c1ccc(F)c(F)c1,.,.,.,-4,.,.,.,.
C#CCn1c(=NC(=O)c2sc3ccccc3c2Cl)sc2cc(S(N)(=O)=O)ccc21,-3,1,2,-4,13,1,.,.
C=CCc1ccc(OCCn2cccc2C=O)c(OC)c1,-17,1,23*,3,13,-1,35*,-18
Cc1ccc(/C=C/c2nnc(-c3ccc(C)cc3)o2)cc1,12,1,32*,-16,7,2,0,-19
O=C(O)/C=C\C(=O)Nc1ccccc1C(=O)N1CCC(O)(c2ccc(Cl)cc2)CC1,.,.,.,-16,.,.,.,.
Oc1c(N=Nc2ccccc2)sc2ccccc12,17,.,18*,44,.,.,48*,39*
O=C(/C=C/c1c(F)cccc1Cl)c1ccc(O)cc1,13,.,24*,21,.,.,6,-28
Cc1cc(C)cc(N(CC(=O)Nc2ccc(-c3nc4ccc(C)cc4s3)cc2)S(C)(=O)=O)c1,12,0.9,0,4,2,9,.,.
Cc1ccc(C(=O)COC(=O)CNC(=O)c2ccccc2)s1,.,.,.,-3,.,.,.,.
O=C(c1ccc(NS(=O)(=O)c2ccccc2)cc1)N1CCOCC1,.,.,0,14,.,.,.,.
COc1cc2c(cc1OC)C(c1ccccc1)NC(C)(C)C2 (stereo unspecified),.,.,-3,-20,.,.,.,.
COc1ccc(C(=O)Nn2c(SCC(=O)N3CCC(C)CC3)nc3ccccc3c2=O)cc1,49,0.2,73*,52*,88*,75*,71*,67*
O=C(CCl)N1c2ccccc2Oc2ccc3ccccc3c21,.,.,.,27,.,.,.,.
c1ccc(-c2cc3c(-n4cccc4)ncnc3o2)cc1,16,1,17*,8,-52,2,-4,-16
COC(=O)c1ccc2nc(NC(=O)C3CCCCC3)sc2c1,5,1,18*,2,-2,2,35*,-17
